This passage reports IC50 results from ChEMBL document CHEMBL3588808, “Koumine, Humantenine, and Yohimbane Alkaloids from Gelsemium elegans” (J Nat Prod, 2015).

The test system of one assay is RAW264.7. The assay can be described thus: Inhibition of nitric oxide production in LPS-activated mouse RAW264.7 cells. In kind it is functional, cell-based. The method in brief: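 LPS-activated RAW264.7 macrophages; compounds dissolved in DMSO and diluted in medium to a range of concentrations, top concentration 25 μM; NO production read as absorbance at 570 nm on a plate reader.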

The next assay relates to MCF7. Briefly: Cytotoxicity against human MCF7 cells by MTT assay. In kind it is functional, cell-based. Background: Formazan colour is commonly taken as a measure of viable cells.
Assay [1] in a line: Cytotoxicity against human BEAS2B cells by MTT assay. It counts as cell-based, BEAS-2B.
The test system of another assay is A549. Briefly: Cytotoxicity against human A549 cells by MTT assay. It counts as functional, cell-based.
In the next assay the test system is SMMC-7721. Briefly: Cytotoxicity against human SMMC7721 cells by MTT assay. In kind it is functional, cell-based.
For a further assay, the system named is SW480. The assay can be described thus: Cytotoxicity against human SW480 cells by MTT assay. In kind it is functional, cell-based.
The next assay has as its system HL-60. Briefly: Cytotoxicity against human HL60 cells by MTT assay. In kind it is functional, cell-based.
Setting [2] is: Mus musculus, RAW264.7, read-out: IC50.
[3] abbreviates: Homo sapiens, MCF7, read-out: IC50.
Setting [4] is: Homo sapiens, BEAS-2B, read-out: IC50.
Where [5] appears, read: Homo sapiens, A549, read-out: IC50.
The mark [6] stands for this setting: Homo sapiens, SMMC-7721, read-out: IC50.
Where [7] appears, read: Homo sapiens, SW480, read-out: IC50.
Setting [8] is: Homo sapiens, HL-60, read-out: IC50.

On to `C=C[C@]12[C@@H]3C[C@@H]4OC[C@@H]3[C@@H](C[C@]13C4=Nc1ccccc13)N(C)[C@@H]2O`, for which the IC50 in the assay on RAW264.7 (setting [2]) was over 25 µM.
`CCOC(=O)CCc1cc2c3[n-]c4ccccc4c3cc[n+]2cc1C(=O)O`: the IC50 in the assay on RAW264.7 (setting [2]) is over 25 µM.
For the molecule `COc1ccc2c(c1)N(OC)C(=O)[C@@]21C[C@@H]2NC[C@](O)(C(C)O)[C@@H]3C[C@H]1OC[C@H]23` (some centres not stated), in the assay with RAW264.7 (setting [2]), the IC50 was over 25 µM.
On the same count and under the same terms, then `CC[C@@]1(O)CN[C@H]2C[C@@]3(C(=O)N(OC)c4ccccc43)[C@@H]3OC[C@H]2[C@H]1[C@@H]3O`, with over 25 µM; and `C=C[C@]12[C@@H]3C[C@@H]4OC[C@@H]3[C@@H](C[C@]13C4=Nc1ccccc13)N(C)[C@H]2O`, with over 25 µM.
As to `C=C[C@@]12C=N[C@H]3C[C@]14C(=Nc1ccccc14)[C@H]1C[C@@H]2[C@@H]3CO1`, the IC50 in the assay on MCF7 (setting [3]) was 9.3 µM; in assay [1] (setting [4]), 8.6 µM; with A549 (setting [5]), 4.9 µM; with RAW264.7 (setting [2]), over 25 µM; with SMMC-7721 (setting [6]) it was 5.3 µM; in the assay with SW480 (setting [7]), 7.3 µM. Further, the IC50 in the assay on HL-60 (setting [8]) is 4.6 µM.
As for `[O-][n+]1c2c3cc4c(cn3ccc-2c2ccccc21)CCCC4`, the IC50 result (in the assay with MCF7 (mcf7); in assay [1] (beas-2b); with A549 (a549); in the assay with RAW264.7 (raw264.7); in the assay with SMMC-7721 (smmc-7721); in the assay on SW480 (sw480)) was “ND(Insoluble)” in each case. Further, the IC50 result with HL-60 (hl-60) is given as “ND(Insoluble)”.
Consider `C[C@H](O)[C@@]12C[N+](C)([O-])[C@@H]3C[C@]14C(=Nc1ccccc14)[C@H]1C[C@@H]2[C@@H]3CO1` (some centres not stated), for which the IC50 in the assay with RAW264.7 (setting [2]) is over 25 µM.
For `COc1ccc2c(c1)N(OC)C(=O)[C@@]21C[C@@H]2NC=C(C=O)[C@@H]3C[C@H]1OC[C@H]23`, the IC50 with MCF7 (setting [3]) is over 10 µM; in assay [1] (setting [4]), over 10 µM; in the assay on A549 (setting [5]), 9.3 µM; in the assay with RAW264.7 (setting [2]), over 25 µM; in the assay with SMMC-7721 (setting [6]), 7.3 µM; in the assay on SW480 (setting [7]), over 10 µM. Moreover, the IC50 in the assay on HL-60 (setting [8]) was found to be 8.5 µM.

Usually IC50 stands for the point on the concentration scale where inhibition reaches its midpoint.
